Calls of active or inactive are those of the source. The rule behind the calls is not given here.
Experiments:
[1] = target: Serine/threonine-protein kinase PLK1 (Homo sapiens, UniProt P53350); assay: Inhibition of PLK1 assessed as [33Pi] incorporation by microplate scintillation counting in presence of 1 uM ATP
[2] = target: T1, Vascular endothelial growth factor receptor 2 (Homo sapiens, UniProt P35968); assay: Inhibition of VEGFR2 assessed as [33Pi] incorporation by microplate scintillation counting in presence of 1 uM ATP
How it was run: (§1)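 Substrates: Poly(Glu,Tyr)4:1 for VEGFR2; Poly(Glu,Tyr) or Poly(Ala,Glu,Lys,Tyr) for INS-R; RBER-CHKtide or casein for PLK1. Incubated 30 °C, 80 min, stopped with 2% H3PO4. Singlicate; activity referenced to no-enzyme and no-inhibitor controls.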

[3] = target: Insulin receptor (Homo sapiens, UniProt P06213); assay: Inhibition of INSR assessed as [33Pi] incorporation by microplate scintillation counting in presence of 1 uM ATP; how it was run: as §1
[4] = tested on: NCI60; assay: Antiproliferative activity against human NCI60 cells at 10 uM after 48 hrs by sulforhodamine B assay; type: functional, cell-based
How it was run: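 NCI 60-cell-line prescreen with compound given once at 10 μM. Cells grown in RPMI 1640 with 5% FBS and 2 mM L-glutamine, plated 24 h before dosing, then exposed 48 h at 37 °C. Fixed with cold TCA, stained with SRB, absorbance read at 515 nm, and percent growth taken relative to time-zero and control wells.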

[5] = tested on: UACC-257; assay: Growth inhibition of human UACC257 cells after 48 hrs by sulforhodamine B assay; type: functional; conditions: UACC-257, 48 h
How it was run: (§2)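 NCI SRB assay with five drug concentrations, top concentration 100 μM, 48 h exposure at 37 °C in RPMI 1640/5% FBS. GI50 is the concentration giving [(Ti−Tz)/(C−Tz)]×100 = 50. Values are means of two independent runs on different dates, each run in duplicate.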

[6] = tested on: CAKI-1; assay: Growth inhibition of human Caki1 cells after 48 hrs by sulforhodamine B assay; type: functional; conditions: CAKI-1, 48 h; how it was run: as §2
[7] = tested on: IGROV-1; assay: Growth inhibition of human IGROV1 cells after 48 hrs by sulforhodamine B assay; type: functional; conditions: IGROV-1, 48 h; how it was run: as §2
[8] = target: T1, Vascular endothelial growth factor receptor 2; assay: Inhibition of VEGFR2 in HUE cells assessed as inhibition of VEGF-induced autophosphorylation treated for 90 mins before VEGF challenge by ELISA; type: cell-based
[9] = tested on: HUVEC; assay: Inhibition of angiogenesis in HUVEC assessed as inhibition of VEGF-induced sprout growth from cellular spheroids after 24 hrs; type: functional, cell-based; conditions: Homo sapiens
How it was run: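 Spheroids of 500 primary HUVEC formed overnight in hanging drops, then embedded in collagen gel. Compound added with VEGF-A at 25 ng/mL final, incubated 37 °C for 24 h, then fixed in 4% paraformaldehyde. Cumulative sprout length measured by image analysis; the mean of 10 random spheroids counts as one data point. IC50 from curve fitting.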

Insulin receptor, sequence (P06213 28-758 limits assumed): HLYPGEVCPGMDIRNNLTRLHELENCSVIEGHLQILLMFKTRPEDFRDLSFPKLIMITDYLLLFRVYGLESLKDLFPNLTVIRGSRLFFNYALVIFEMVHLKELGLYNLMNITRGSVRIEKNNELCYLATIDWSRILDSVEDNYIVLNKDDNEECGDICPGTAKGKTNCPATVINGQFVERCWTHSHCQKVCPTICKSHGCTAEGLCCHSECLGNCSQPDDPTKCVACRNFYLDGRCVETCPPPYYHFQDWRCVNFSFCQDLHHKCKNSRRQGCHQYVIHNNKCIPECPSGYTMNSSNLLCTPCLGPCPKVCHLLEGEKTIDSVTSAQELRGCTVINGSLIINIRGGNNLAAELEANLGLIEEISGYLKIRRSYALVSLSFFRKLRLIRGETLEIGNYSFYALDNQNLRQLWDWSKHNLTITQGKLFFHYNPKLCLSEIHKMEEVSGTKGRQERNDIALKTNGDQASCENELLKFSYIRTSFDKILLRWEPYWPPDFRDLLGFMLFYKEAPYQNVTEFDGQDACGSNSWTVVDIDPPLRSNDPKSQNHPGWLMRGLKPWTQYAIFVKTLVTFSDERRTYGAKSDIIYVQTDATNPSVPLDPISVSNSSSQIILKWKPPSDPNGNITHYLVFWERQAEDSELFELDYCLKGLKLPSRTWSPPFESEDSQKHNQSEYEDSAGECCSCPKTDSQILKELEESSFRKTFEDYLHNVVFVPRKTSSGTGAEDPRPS
Insulin receptor, sequence (P06213 763-1382 limits assumed): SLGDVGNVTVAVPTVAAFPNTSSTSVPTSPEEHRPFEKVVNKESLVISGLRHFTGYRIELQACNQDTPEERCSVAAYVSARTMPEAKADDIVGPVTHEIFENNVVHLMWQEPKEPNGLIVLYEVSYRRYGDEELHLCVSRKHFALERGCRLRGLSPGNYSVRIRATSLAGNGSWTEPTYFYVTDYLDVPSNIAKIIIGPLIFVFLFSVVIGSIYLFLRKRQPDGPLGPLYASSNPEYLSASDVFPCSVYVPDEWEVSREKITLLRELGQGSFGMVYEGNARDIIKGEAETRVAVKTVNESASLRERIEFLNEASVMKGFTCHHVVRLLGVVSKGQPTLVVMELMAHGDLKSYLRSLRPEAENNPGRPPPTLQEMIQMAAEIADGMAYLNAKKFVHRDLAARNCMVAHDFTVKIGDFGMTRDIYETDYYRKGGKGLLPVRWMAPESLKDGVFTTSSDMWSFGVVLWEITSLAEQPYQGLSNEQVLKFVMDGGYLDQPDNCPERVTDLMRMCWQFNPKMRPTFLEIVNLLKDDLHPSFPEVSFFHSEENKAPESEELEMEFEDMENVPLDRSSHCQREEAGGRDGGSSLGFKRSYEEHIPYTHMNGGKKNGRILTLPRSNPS
T1 sequence (P35968 whole entry): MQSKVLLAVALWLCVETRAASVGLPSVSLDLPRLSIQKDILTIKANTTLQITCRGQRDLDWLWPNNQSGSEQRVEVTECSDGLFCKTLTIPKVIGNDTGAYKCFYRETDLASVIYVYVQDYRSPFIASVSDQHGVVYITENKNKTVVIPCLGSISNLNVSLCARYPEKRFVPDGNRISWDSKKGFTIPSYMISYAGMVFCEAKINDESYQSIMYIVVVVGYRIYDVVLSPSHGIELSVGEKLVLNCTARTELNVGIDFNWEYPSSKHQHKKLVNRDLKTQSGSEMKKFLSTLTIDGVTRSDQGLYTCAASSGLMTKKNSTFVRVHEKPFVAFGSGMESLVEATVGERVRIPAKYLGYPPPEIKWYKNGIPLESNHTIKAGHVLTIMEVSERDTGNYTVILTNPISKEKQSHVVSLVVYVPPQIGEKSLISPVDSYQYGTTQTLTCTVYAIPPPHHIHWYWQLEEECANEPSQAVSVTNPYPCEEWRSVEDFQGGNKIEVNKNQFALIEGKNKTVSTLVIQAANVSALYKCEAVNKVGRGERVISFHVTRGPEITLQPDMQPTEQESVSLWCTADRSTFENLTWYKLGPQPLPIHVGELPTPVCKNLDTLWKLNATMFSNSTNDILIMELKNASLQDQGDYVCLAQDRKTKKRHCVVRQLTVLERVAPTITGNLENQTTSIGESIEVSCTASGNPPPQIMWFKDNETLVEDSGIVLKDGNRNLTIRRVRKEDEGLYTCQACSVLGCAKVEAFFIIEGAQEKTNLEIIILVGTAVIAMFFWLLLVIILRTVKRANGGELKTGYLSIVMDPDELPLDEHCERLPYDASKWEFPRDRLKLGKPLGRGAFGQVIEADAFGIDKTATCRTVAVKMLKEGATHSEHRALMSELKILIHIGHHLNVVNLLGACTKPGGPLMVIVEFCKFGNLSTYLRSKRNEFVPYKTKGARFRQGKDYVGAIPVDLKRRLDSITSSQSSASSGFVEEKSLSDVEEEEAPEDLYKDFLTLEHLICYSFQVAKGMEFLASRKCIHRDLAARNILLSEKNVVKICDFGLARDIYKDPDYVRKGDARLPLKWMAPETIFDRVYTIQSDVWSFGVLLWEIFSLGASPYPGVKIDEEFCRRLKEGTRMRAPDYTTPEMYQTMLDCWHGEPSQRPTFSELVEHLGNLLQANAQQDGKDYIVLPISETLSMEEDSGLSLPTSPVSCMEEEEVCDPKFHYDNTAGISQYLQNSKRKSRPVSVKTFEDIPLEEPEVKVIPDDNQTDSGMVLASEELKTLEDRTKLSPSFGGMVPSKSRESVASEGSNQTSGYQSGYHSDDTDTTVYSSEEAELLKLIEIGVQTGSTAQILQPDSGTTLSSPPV
Serine/threonine-protein kinase PLK1, sequence (P53350 whole entry): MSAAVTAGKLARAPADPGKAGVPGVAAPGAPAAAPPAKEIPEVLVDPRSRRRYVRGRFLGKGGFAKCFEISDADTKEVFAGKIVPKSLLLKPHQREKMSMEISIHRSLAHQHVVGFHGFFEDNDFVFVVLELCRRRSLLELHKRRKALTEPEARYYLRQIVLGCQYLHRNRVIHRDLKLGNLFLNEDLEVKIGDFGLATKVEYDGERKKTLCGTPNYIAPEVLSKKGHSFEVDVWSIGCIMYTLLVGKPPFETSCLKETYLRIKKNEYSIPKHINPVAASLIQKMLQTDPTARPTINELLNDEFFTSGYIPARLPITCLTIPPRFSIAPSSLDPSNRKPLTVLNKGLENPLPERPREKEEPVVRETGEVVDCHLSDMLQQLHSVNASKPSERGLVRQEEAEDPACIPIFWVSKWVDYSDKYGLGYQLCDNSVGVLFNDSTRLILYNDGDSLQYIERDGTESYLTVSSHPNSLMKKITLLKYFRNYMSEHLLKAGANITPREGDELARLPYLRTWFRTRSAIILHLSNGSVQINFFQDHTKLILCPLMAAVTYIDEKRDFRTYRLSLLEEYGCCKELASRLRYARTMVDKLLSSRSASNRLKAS

IC50 [1] [µM] | IC50 [2] [µM] | IC50 [3] [µM] | IC50 [8] [µM] | Structure (SMILES) | Activity [4] | GI50 [5] [µM] | GI50 [6] [µM] | GI50 [7] [µM] | IC50 [9] [µM]
> 100 | 16 | > 100 |  | O=C1Cc2cnc3cc(-c4ccccc4)nn3c2-c2ncccc2N1 | Active |  |  |  | 
> 100 | 2 | > 100 |  | CCOc1ccc(Nc2ncc3c(n2)-c2ncccc2NC(=O)C3)cc1 | Active |  |  |  | 
55 | 2.7 | > 100 |  | O=C1Cc2cnc(Nc3ccc(O)cc3)nc2-c2ncccc2N1 | Active |  |  |  | 
> 100 | 2 | > 100 |  | O=C1Cc2cnc3cc(-c4ccccc4)nn3c2-c2cnccc2N1 | Active |  |  |  | 
> 100 | 66 | > 100 |  | O=C1Cc2cc3c(=O)[nH]c(=O)[nH]c3nc2-c2ncccc2N1 | Active |  |  |  | 
> 100 | > 100 | > 100 |  | O=C1Cc2cnc3ncnn3c2-c2ncccc2N1 | Active |  |  |  | 
> 100 | 0.67 | > 100 |  | O=C1Cc2cnc(Nc3ccc(O)c(Cl)c3)nc2-c2ncccc2N1 | Active |  |  |  | 
> 100 | 0.63 | > 100 |  | O=C1Cc2cnc3cc(-c4ccccc4)nn3c2-c2ccccc2N1 | Active |  |  |  | 
2.3 | 0.14 | > 100 |  | O=C1Cc2cnc(Nc3cccc(O)c3)nc2-c2cnccc2N1 | Active |  |  |  | 
> 100 | 1.5 | > 100 |  | COc1ccc(Nc2ncc3c(n2)-c2ncccc2NC(=O)C3)cc1 | Active |  |  |  | 
> 100 | 0.14 | > 100 |  | O=C1Cc2cnc(Nc3ccccc3)nc2-c2ccccc2N1 | Active |  |  |  | 
20 | 1.2 | > 100 |  | Cc1cc(O)ccc1Nc1ncc2c(n1)-c1ccccc1NC(=O)C2 | Active |  |  |  | 
> 100 | 2.6 | > 100 |  | O=C1Cc2cnc(Nc3cccc(O)c3)nc2-c2ncccc2N1 | Active |  |  |  | 
> 100 | 12 | > 100 |  | O=C1Cc2cnc3ccnn3c2-c2ccccc2N1 | Active |  |  |  | 
> 100 | 57 | > 100 |  | O=C1Cc2cnc(Nc3ccccc3Br)nc2-c2ccccc2N1 | Active |  |  |  | 
> 100 | 8.6 | > 100 |  | COc1ccc2c(c1)NC(=O)Cc1cnc3ccnn3c1-2 | Active |  |  |  | 
> 100 | > 100 | > 100 |  | COc1ccc2c(c1)NC(=O)Cc1cnc3ncnn3c1-2 | Active |  |  |  | 
> 100 | 0.19 | > 100 |  | Cc1ccc(Nc2ncc3c(n2)-c2ccccc2NC(=O)C3)cc1 | Active |  |  |  | 
2.6 | 0.13 | > 100 |  | O=C1Cc2cnc(Nc3ccc(O)cc3)nc2-c2cnccc2N1 | Active |  |  |  | 
> 100 | 0.08 | > 100 |  | O=C1Cc2cnc(Nc3ccc(O)cc3)nc2-c2ccccc2N1 | Active | > 100 | 2.6 | 3 | 
> 100 | 87 | > 100 |  | O=C1Cc2cnc3ccnn3c2-c2ncccc2N1 | Active |  |  |  | 
> 100 | 0.19 | > 100 |  | O=C1Cc2cnc(Nc3ccc(Cl)cc3)nc2-c2ccccc2N1 | Active |  |  |  | 
> 100 | > 100 | > 100 |  | Cn1c(=O)c2cc3c(nc2n(C)c1=O)-c1ncccc1NC(=O)C3 | Active |  |  |  | 

The next lines start with the compound.

Structure (SMILES) | IC50 [1] [µM] | IC50 [2] [µM] | IC50 [3] [µM] | IC50 [8] [µM] | Activity [4] | GI50 [5] [µM] | GI50 [6] [µM] | GI50 [7] [µM] | IC50 [9] [µM]
O=C1Cc2cnc(Nc3ccccc3Cl)nc2-c2ccccc2N1 | 73 | 6.1 | > 100 |  | Active |  |  |  | 
O=C1Cc2c([nH]c3ccc(Br)cc23)-c2ccccc2N1 |  |  |  |  | Active |  |  |  | 
O=C1Cc2cnc(Nc3ccc(I)cc3)nc2-c2ccccc2N1 | 15 | 0.4 | > 100 |  | Active |  |  |  | 
CCOc1ccc(Nc2ncc3c(n2)-c2ccccc2NC(=O)C3)cc1 | > 100 | 0.13 | > 100 |  | Active | 27 | 0.75 | 0.38 | 
COc1ccc2c(c1)NC(=O)Cc1cc3c(=O)[nH]c(=O)[nH]c3nc1-2 | > 100 | > 100 | > 100 |  | Active |  |  |  | 
CCOc1ccc(Nc2ncc3c(n2)-c2cnccc2NC(=O)C3)cc1 | 1.7 | 0.099 | > 100 | 18.6 | Active | > 100 | 0.16 | 0.4 | 
O=C1Cc2cnc(Nc3ccccc3O)nc2-c2ccccc2N1 | 14 | 0.53 | > 100 |  | Active |  |  |  | 
COc1ccc2c(c1)NC(=O)Cc1cnc(Nc3ccc(O)cc3)nc1-2 | 0.75 | 0.028 | > 100 |  | Active |  |  |  | 
COc1ccc2c(c1)NC(=O)Cc1cnc(Nc3cccc(O)c3)nc1-2 | 0.84 | 0.015 | > 100 |  | Active |  |  |  | 
COc1ccc(Nc2ncc3c(n2)-c2cnccc2NC(=O)C3)cc1 | 2.5 | 0.19 | > 100 |  | Active |  |  |  | 
COc1ccc(Nc2ncc3c(n2)-c2ccc(OC)cc2NC(=O)C3)cc1 | 0.35 | 0.05 | > 100 |  | Active |  |  |  | 
O=C1Cc2cnc(Nc3ccc(O)c(Cl)c3)nc2-c2ccccc2N1 | 9.3 | 0.035 | 84 | 9.6 | Active | 39 | 4.7 |  | 
COc1ccc2c(c1)NC(=O)Cc1cc3c(=O)n(C)c(=O)n(C)c3nc1-2 | > 100 | > 100 | > 100 |  | Active |  |  |  | 
O=C1Cc2cc3c(=O)[nH]c(=O)[nH]c3nc2-c2cnccc2N1 | > 100 | > 100 | > 100 |  | Active |  |  |  | 
O=C1Cc2cc3c(=O)[nH]c(=O)[nH]c3nc2-c2ccccc2N1 | > 100 | > 100 | > 100 |  | Active |  |  |  | 
COc1ccc2c(c1)NC(=O)Cc1cnc3cc(-c4ccccc4)nn3c1-2 | 17 | 1.8 | 11 |  | Active |  |  |  | 
O=C1Cc2cnc(Nc3ccc(Br)cc3)nc2-c2ccccc2N1 | > 100 | 0.29 | > 100 |  | Active |  |  |  | 
Cn1c(=O)c2cc3c(nc2n(C)c1=O)-c1ccccc1NC(=O)C3 | > 100 | > 100 | > 100 |  | Active |  |  |  | 
O=C1Cc2cnc(Nc3ccc([N+](=O)[O-])cc3)nc2-c2ccccc2N1 | > 100 | 0.33 | 22 |  | Active |  |  |  | 
O=C1Cc2cnc(Nc3cccc(O)c3)nc2-c2ccccc2N1 | 19 | 0.051 | > 100 | 1.6 | Active |  |  |  | 
COc1ccc(Nc2ncc3c(n2)-c2ccccc2NC(=O)C3)cc1O | 5.7 | 0.073 | 24 | 2.4 | Active | 19 | 0.15 | 0.25 | 
COc1ccc2c(c1)NC(=O)Cc1cnc(Nc3ccc(O)c(Cl)c3)nc1-2 | 0.36 | 0.011 | > 100 | 0.43 | Active |  |  |  | 1.2
Cn1c(=O)c2cc3c(nc2n(C)c1=O)-c1cnccc1NC(=O)C3 | > 100 | > 100 | > 100 |  | Active |  |  |  | 
COc1ccc2c(c1)NC(=O)Cc1cnc(Nc3ccc(OC)c(O)c3)nc1-2 | 0.14 | 0.018 | > 100 |  | Active |  |  |  | 
COc1ccc(Nc2ncc3c(n2)-c2ccccc2NC(=O)C3)cc1 | 47 | 0.095 | 99 |  | Active | 61 | 0.51 | 0.41 | 

Reference: ChEMBL document CHEMBL1157616, “Identification of 2-anilino-9-methoxy-5,7-dihydro-6H-pyrimido[5,4-d][1]benzazepin-6-ones as dual PLK1/VEGF-R2 kinase inhibitor chemotypes by structure-based lead generation” (J Med Chem, 2010)
